Legend:
[1] = target: 3',5'-cyclic-AMP phosphodiesterase 4D (Homo sapiens, UniProt Q08499); test: Inhibition of PDE4D isolated from human U937 cells using [3H]-cAMP incubated for 30 mins
PBMC [2] = test: Inhibition of LPS-induced TNFalpha production in human PBMC pre-incubated for 30 mins before LPS stimulation for 18 hrs by TR-FRET assay; format: functional, cell-based
Method in brief: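 PBMCs isolated from buffy coats (blood diluted 1:1 saline) and suspended at 5 × 10⁵ cells/mL in RPMI 1640 with 0.5% human serum albumin, pen/strep, 2 mM L-glutamine. 30 min compound pre-incubation, then 18 h LPS stimulation; supernatant TNF-α by TR-FRET (665 nm signal, 620 nm control); IC50 in μM.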

[3] = target: T1, 3',5'-cyclic-AMP phosphodiesterase 4B (Homo sapiens, UniProt Q07343); test: Inhibition of PDE4B isolated from human U937 cells using [3H]-cAMP incubated for 30 mins
Rattus norvegicus = test: Inhibition of LPS-induced neutropenia in Sprague-Dawley rat model of asthma assessed as reduction in neutrophils in BAL fluid at 10 mg/kg, po pre-treated 30 mins before LPS challenge and measured 6 hrs after LPS injection relative to untreated control; format: functional; settings: in the assay text read “neutrophilia” for “neutropenia”
Method in brief: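 Male Sprague Dawley rats acclimatized one week, randomized by weight (n = 6). Compound at 10 mg/kg po in 0.25% carboxymethyl cellulose vehicle given 30 min before 40 min exposure to 100 μg/mL E. coli LPS (B4). BAL at 6 h after exposure; total cell count and differential count versus control.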

Mus musculus = test: Inhibition of LPS-induced TNFalpha production in Swiss Albino mouse model of sepsis at 10 mg/kg, po pre-treated 30 mins before LPS challenge and measured 90 mins post LPS injection by ELISA method relative to untreated control; format: functional
Method in brief: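 Female Swiss albino mice, weight-matched groups (n = 6), fasted 20 h with water; test compound given orally at 10 mg/kg as suspension in 0.5% Tween 80 / 0.25% sodium CMC, controls vehicle only. 30 min later 500 μg E. coli LPS (B4) i.p. in phosphate buffer; retro-orbital bleed at 90 min, serum TNF-α by mouse ELISA.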

PDE7A = PDE7A (Homo sapiens, UniProt Q13946); test: Inhibition of human PDE7A at 100 uM
PDE1A = PDE1A (Homo sapiens, UniProt P54750); test: Inhibition of human PDE1A at 100 uM
PDE5A = PDE5A (Homo sapiens, UniProt O76074); test: Inhibition of human PDE5A at 100 uM
[4] = target: T1, 3',5'-cyclic-AMP phosphodiesterase 4B; test: Inhibition of human PDE4B at 100 uM
PDE6C = PDE6C (Homo sapiens, UniProt P51160); test: Inhibition of human PDE6C at 100 uM
PDE9A = PDE9A (Homo sapiens, UniProt O76083); test: Inhibition of human PDE9A at 100 uM
PDE10A = PDE10A (Homo sapiens, UniProt Q9Y233); test: Inhibition of human PDE10A at 100 uM
PBMC [5] = test: Potency index, ratio of IC50 for rolipram to IC50 for test compound for inhibition of LPS-induced TNFalpha production in human PBMC pre-incubated for 30 mins before LPS stimulation for 18 hrs by TR-FRET assay; format: functional
PDE2A = PDE2A (Homo sapiens, UniProt O00408); test: Inhibition of human PDE2A at 100 uM
PDE11A = PDE11A (Homo sapiens, UniProt Q9HCR9); test: Inhibition of human PDE11A at 100 uM
PDE8A = PDE8A (Homo sapiens, UniProt O60658); test: Inhibition of human PDE8A at 100 uM
PDE3B = PDE3B (Homo sapiens, UniProt Q13370); test: Inhibition of human PDE3B at 100 uM
Sequence of PDE3B (Q13370 whole entry): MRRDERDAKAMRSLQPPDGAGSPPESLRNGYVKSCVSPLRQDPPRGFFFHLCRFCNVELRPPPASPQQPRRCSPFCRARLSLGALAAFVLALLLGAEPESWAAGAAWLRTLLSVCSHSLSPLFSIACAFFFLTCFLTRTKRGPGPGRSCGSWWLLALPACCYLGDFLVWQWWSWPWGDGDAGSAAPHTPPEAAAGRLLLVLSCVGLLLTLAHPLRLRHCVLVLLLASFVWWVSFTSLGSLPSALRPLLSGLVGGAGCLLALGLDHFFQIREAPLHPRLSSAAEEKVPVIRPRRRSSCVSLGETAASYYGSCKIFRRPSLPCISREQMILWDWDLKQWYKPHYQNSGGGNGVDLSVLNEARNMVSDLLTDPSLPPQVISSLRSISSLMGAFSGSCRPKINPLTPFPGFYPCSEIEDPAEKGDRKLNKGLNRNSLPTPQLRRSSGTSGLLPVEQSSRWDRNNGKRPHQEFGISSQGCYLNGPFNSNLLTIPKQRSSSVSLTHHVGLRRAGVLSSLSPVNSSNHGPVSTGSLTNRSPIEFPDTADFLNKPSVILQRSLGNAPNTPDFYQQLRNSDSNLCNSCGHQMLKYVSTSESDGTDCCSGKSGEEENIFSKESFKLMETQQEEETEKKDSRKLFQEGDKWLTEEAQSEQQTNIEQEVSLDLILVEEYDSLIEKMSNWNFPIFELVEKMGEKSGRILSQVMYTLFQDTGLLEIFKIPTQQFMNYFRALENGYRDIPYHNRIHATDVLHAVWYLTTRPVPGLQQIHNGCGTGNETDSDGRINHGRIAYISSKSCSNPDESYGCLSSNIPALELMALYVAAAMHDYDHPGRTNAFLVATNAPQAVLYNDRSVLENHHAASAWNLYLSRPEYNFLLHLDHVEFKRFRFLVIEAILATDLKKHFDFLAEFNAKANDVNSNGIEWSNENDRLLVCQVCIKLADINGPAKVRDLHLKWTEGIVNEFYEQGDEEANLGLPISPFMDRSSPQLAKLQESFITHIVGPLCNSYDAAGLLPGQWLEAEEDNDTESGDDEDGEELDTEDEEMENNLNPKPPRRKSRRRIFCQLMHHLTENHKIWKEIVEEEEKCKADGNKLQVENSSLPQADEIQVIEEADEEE

T1 sequence (Q07343 whole entry): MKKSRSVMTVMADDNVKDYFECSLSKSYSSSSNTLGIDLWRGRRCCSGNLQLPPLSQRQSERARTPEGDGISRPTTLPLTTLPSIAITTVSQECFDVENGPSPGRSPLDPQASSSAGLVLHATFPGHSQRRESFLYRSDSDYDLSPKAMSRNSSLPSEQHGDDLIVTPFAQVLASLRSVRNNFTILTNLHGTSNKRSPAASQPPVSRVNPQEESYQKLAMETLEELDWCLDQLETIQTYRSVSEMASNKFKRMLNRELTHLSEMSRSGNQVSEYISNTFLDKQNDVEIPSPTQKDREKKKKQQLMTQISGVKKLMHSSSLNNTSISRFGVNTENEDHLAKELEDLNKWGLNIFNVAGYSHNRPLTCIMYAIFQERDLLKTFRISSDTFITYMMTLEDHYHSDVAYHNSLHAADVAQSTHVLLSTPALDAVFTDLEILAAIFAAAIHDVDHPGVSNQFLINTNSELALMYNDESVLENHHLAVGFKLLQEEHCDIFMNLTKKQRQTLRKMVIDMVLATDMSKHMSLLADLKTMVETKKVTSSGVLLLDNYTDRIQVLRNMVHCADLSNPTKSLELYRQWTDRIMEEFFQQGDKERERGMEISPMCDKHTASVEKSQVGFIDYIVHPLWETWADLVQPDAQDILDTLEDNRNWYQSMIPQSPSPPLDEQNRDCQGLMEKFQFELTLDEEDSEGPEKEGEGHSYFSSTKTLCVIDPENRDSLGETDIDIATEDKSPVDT
Sequence of 3',5'-cyclic-AMP phosphodiesterase 4D (Q08499 whole entry): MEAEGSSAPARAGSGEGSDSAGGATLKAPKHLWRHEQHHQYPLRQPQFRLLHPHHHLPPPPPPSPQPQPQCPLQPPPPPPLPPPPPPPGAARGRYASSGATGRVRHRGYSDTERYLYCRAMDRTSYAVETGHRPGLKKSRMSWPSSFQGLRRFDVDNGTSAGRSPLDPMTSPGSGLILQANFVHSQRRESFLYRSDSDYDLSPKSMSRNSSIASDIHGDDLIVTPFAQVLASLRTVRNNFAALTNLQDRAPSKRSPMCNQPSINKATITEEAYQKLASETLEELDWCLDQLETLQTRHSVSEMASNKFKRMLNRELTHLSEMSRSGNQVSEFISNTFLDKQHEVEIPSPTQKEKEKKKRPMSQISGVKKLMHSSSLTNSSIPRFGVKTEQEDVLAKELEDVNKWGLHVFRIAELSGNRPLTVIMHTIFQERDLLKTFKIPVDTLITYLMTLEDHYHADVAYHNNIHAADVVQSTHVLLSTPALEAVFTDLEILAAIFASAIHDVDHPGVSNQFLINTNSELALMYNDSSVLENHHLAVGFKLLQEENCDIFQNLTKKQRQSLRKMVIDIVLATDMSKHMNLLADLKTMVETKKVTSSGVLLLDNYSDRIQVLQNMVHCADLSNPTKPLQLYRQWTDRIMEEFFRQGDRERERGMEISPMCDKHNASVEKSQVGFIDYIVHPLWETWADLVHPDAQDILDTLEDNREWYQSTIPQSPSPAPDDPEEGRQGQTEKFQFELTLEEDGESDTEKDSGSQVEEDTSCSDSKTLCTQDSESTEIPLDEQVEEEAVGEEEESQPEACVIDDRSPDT
Sequence of PDE1A (P54750 whole entry): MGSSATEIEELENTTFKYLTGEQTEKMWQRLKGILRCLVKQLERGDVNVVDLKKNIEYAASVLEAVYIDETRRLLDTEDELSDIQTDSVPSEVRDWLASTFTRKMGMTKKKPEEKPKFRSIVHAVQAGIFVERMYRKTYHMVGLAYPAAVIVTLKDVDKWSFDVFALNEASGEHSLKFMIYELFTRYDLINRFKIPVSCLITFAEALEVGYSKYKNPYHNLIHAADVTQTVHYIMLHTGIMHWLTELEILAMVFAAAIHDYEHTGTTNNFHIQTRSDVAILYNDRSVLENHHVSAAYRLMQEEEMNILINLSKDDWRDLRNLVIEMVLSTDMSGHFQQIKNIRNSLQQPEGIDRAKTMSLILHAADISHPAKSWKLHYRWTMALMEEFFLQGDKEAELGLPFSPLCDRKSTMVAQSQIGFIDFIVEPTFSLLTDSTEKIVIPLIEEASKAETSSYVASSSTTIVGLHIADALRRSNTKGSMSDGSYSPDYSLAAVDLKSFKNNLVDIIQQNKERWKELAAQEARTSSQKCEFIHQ
Sequence of PDE10A (Q9Y233 whole entry): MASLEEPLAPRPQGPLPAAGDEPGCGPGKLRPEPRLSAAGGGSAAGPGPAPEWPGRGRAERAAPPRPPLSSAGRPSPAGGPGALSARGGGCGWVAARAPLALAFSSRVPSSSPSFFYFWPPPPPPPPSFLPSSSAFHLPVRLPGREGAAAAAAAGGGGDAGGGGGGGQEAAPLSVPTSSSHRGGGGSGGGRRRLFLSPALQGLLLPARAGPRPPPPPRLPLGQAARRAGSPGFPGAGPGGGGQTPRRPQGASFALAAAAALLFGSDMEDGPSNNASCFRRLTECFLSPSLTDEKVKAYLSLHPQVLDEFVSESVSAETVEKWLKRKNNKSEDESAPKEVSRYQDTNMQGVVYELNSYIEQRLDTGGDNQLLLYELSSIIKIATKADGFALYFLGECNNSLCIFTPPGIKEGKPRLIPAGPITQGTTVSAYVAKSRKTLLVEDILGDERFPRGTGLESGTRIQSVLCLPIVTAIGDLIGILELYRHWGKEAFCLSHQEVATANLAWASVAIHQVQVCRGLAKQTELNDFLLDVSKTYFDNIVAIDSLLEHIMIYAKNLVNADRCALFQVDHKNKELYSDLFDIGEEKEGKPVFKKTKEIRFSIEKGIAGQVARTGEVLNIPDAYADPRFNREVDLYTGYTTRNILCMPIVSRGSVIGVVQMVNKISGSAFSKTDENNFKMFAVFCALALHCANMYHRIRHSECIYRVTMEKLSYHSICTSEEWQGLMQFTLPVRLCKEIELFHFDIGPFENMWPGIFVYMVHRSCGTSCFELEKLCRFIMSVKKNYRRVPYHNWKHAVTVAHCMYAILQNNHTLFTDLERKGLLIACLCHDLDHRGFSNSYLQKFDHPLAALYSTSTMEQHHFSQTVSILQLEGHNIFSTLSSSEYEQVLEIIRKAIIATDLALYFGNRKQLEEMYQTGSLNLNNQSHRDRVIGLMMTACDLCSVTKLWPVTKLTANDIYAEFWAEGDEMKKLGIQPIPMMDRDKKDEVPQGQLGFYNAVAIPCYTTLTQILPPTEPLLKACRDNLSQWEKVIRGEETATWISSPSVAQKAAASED
Sequence of PDE7A (Q13946 whole entry): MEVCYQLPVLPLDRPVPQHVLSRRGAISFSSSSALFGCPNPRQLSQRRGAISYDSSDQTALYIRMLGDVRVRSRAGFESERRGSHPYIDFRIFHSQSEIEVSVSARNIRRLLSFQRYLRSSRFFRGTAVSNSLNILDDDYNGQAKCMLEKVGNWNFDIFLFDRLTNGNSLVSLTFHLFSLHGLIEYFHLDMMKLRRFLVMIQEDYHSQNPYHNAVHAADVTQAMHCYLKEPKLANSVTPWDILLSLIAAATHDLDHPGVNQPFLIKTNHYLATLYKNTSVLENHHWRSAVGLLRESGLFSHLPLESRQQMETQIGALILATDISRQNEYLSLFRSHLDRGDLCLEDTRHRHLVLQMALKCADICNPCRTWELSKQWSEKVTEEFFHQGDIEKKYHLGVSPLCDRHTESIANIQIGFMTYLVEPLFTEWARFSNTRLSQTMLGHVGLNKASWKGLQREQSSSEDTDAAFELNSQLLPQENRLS

IC50 [1] [µM]	IC50 [3] [µM]	Compound	IC50 (PBMC [2]) [µM]	further results
7.15	1.3	COc1cc2c(cc1OCC1CC1)CN1C(=O)OCC1C2 (racemic)	9.58	–
23.3	4.1	CCCCCOc1cc2c(cc1OC)CC1COC(=O)N1C2 (racemic)	–	–
–	8.18	COc1cc2c(cc1OCc1ccccc1)CN1C(=O)OCC1C2 (configuration not stated)	–	–
31.6	1.95	COc1cc2c(cc1OC1CCCC1)C(c1ccccc1)N1C(=O)OCC1C2 (mixture of isomers)	6.75	inhibition in vivo at 10 mg/kg (Rattus norvegicus): 28.1%; inhibition in vivo at 10 mg/kg (Mus musculus): 40.4%
26.7	2.06	COc1cc2c(cc1OC1CCCC1)C(C1CCCCC1)N1C(=O)OCC1C2 (mixture of isomers)	9.05	–
–	6.05	CCCCCCOc1cc2c(cc1OC)CC1COC(=O)N1C2 (racemic)	–	–
–	52.1	COc1cc2c(cc1OC)CN1C(=O)OCC1C2 (racemic)	–	–
–	> 100	COc1cc2c(cc1O)CN1C(=O)OCC1C2 (configuration not stated)	–	–
13.9	2.62	COc1cc2c(cc1OC1CCCCC1)CN1C(=O)OCC1C2 (racemic)	8.4	–
5.13	0.6	COc1cc2c(cc1OC1CCCC1)CN1C(=O)OCC1C2 (racemic)	1.35	inhibition in vivo at 10 mg/kg (Rattus norvegicus): 42.3%; inhibition at 100 µM (PDE7A): 5%; inhibition at 100 µM (PDE1A): 12%; inhibition at 100 µM (PDE5A): 14%; inhibition [4]: 100%; inhibition at 100 µM (PDE6C): 8%; inhibition at 100 µM (PDE9A): 2%; inhibition at 100 µM (PDE10A): 1%; Ratio IC50 (PBMC [5]): 7; inhibition at 100 µM (PDE2A): 3%; inhibition in vivo at 10 mg/kg (Mus musculus): 48.2%; inhibition at 100 µM (PDE11A): 3%; inhibition at 100 µM (PDE8A): 12%; inhibition at 100 µM (PDE3B): 5%
23.1	2.1	CCCCCCC1c2cc(OC3CCCC3)c(OC)cc2CC2COC(=O)N21 (mixture of isomers)	7.98	–
–	22.4	CCCOc1cc2c(cc1OC)CC1COC(=O)N1C2 (racemic)	–	–
–	–	COc1ccc(C2CNC(=O)C2)cc1OC1CCCC1 (configuration not stated) [ROLIPRAM]	10.8	inhibition in vivo at 10 mg/kg (Rattus norvegicus): 32.3%; inhibition in vivo at 10 mg/kg (Mus musculus): 41%
12.8	1.35	COc1cc2c(cc1OC1CCCC1)C(C)N1C(=O)OCC1C2 (mixture of isomers)	2.6	–

Reference: ChEMBL document CHEMBL4043220, “Rational design of conformationally constrained oxazolidinone-fused 1,2,3,4-tetrahydroisoquinoline derivatives as potential PDE4 inhibitors” (Bioorg Med Chem, 2017)
